Measured values taken from publication PMC12257511 (Journal of the American Chemical Society, 2025).
Where a SMILES comes first, the peptide text is derived from it. Bridges are numbered along the chain shown (N, C = ends).

Tests used:
[1] = molecular target: T1, αSyn (Homo sapiens, UniProt P37840); experiment: Phase separation assay of αSyn with peptides; assay type: biochemical
Outline: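 αSyn monomer dissolved in 10 mM NaOH to neutral pH, filtered, stored at −80 °C as a 400 μM stock. Mixed with 10% PEG in buffer pH 7.5 (DIC series: 20 mM sodium phosphate) and test compound from DMSO stock, 1% DMSO final. αSyn 100 μM unless stated (20–200 μM range); peptide 10–1,000 μM. Incubated 30 min at 4 °C. DIC at room temperature; turbidity at 600 nm, 1 mm cell, Peltier-controlled.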

[2] = system: αSyn1–103; experiment: Phase separation assay with C-terminally truncated αSyn; assay type: biochemical, human; settings: 400 μM peptide, DIC images
[3] = molecular target: T1, αSyn; experiment: ThT/ANS fluorescence assay of spontaneous αSyn aggregation; assay type: biochemical
Outline: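 αSyn monomer diluted in 10× PBS with 20 μM ThT and 50 μM ANS (from 1 mM stock) and test compound at 0.1–10 mol equiv, prepared on ice. Plate held at 37 °C, cycling 3 min shaking/27 min quiescence. Bottom read: ThT ex 440 nm, ANS ex 380 nm, em 480 nm; three repeats per sample. […].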

[4] = Self-assembly and solubility of the peptide itself; assay type: physicochemical; settings: microscopy and turbidity measurements, absence of αSyn
Outline: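 Test compound alone, without αSyn, added from DMSO stock to 10% PEG buffer at 1% DMSO final, over a range of concentrations. Incubated 30 min at 4 °C. Turbidity read at 600 nm in a 1 mm cell; supernatant fluorescence also measured.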

Structure (SMILES): C[C@@H](O)[C@H](NC(=O)[C@H](CCCNC(=N)N)NC(=O)[C@H](Cc1c[nH]c2ccccc12)NC(=O)[C@H](Cc1c[nH]c2ccccc12)NC(=O)[C@H](CCCNC(=N)N)NC(=O)[C@@H]1CCCN1C(=O)[C@H](CCCCN)NC(=O)[C@@H]1CSCC(=O)N[C@@H](Cc2ccc(O)cc2)C(=O)N[C@@H](CCC(N)=O)C(=O)N[C@@H](CCCNC(=N)N)C(=O)N[C@@H](Cc2c[nH]c3ccccc23)C(=O)N1)C(=O)N[C@@H](CS)C(=O)N[C@@H](Cc1ccc(O)cc1)C(=O)N[C@@H](Cc1c[nH]c2ccccc12)C(=O)N[C@@H](CS)C(=O)NCC(=O)N[C@@H](CCCCN)C(=O)N[C@@H](CCCCN)C(=O)N[C@@H](CCCCN)C(N)=O [FL2] ({CH2CO}-YQRWCKPRWWRTCYWCGKKK-NH2; thioether N-5)
- Temperature-dependent turbidity of the condensates ([1]; PBS buffer, 400 μM FL2 or 1 mM FD1): dissociated to a dispersed monomeric state as the temperature increased
- Concentration dependence of droplet formation ([1]; peptide 10–1,000 μM, 100 μM αSyn, 30 min at 4 °C, turbidity at 600 nm and fluorescence of the dilute phase): concentration-dependent increase in droplet formation
- LLPS efficiency with αSyn1–103 (class label in DIC image) [2]: formed aggregates rather than liquid droplets
- ANS fluorescence in the droplets ([3]; 400 μM FL2, 3 h incubation at 37 °C, fluorescence images): increase in ANS fluorescence intensity in the droplets
- Effect on spontaneous αSyn fibril formation, condition ii ([3]; 10% PEG in PBS, 0.1 to 10 mol equiv peptide, ThT, 37 °C, three repeats): a reduction in both ThT fluorescence intensity and lag time
- Maximum ThT and ANS intensity at high peptide concentrations ([3]; conditions ii and iii): decrease of magnitude of ThT signal and increase of ANS intensity
- Effect on spontaneous αSyn fibril formation, condition i ([3]; no PEG, PBS buffer, 0.1 to 10 mol equiv peptide, ThT, 37 °C, three repeats): no acceleration of the fibril formation of αSyn but rather expanded the lag time
- Self-assembly of the peptide itself [4]: tends to undergo self-assembly and/or LLPS at high concentrations
